Apaf-1 inh: inhibitors of human Apaf-1 apoptosome, primary screen, biochemical, DEVD-Rh110 fluorescence, uHTS | Apoptotic protease-activating factor 1 (Homo sapiens), O14727 | reconstituted apoptosome caspase-3 activity | inhibition, % at 20 µM | 330,000 tested, 0.71% active | AID 489030, 2010; active means inhibition of at least 40% at 20 µM
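Material: reconstituted apoptosome with Apaf-1, cytochrome c, caspase-9, procaspase-3, dATP / Buffer or medium: pH 7.5 Hepes buffer with CHAPS, BSA, DTT / Also added: cytochrome c with DEVD-Rh110 / Schedule: compound with Apaf-1, dATP, procaspase-3 30 min, then 50 min reaction, room temperature / Technique: rhodamine 110 fluorescence at Ex 480/Em 540 nm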
XBP1 UPR activ: activators of adaptive XBP1 UPR arm, primary screen, cell-based, CHO-XBP1 luciferase reporter, luminescence, uHTS | IRE1-XBP1 UPR activation; percent of tunicamycin response, DMSO as zero | activation, % at 20 µM | 330,000 tested, 0.33% active;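 active means versus positive control, 20 µM dose yields 30% or more activation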
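incubation = overnight seeding at 37 °C, 6 h compound treatment at 37 °C | assay system = CHO-XBP1 cells stably carrying IRE1-XBP1-driven luciferase reporter | input = 1000 cells per well | detection = luciferase luminescence | dosing = single point, 20 µM final compound, 1% DMSO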
CHOP UPR activ: activators of apoptotic CHOP UPR arm, primary screen, cell-based, CHO-CHOP luciferase reporter, luminescence, uHTS | activation, % at 10 µM | AID 449763, 2010 | UPR activation; percent of tunicamycin response over DMSO baseline | 330,000 tested, 0.34% active;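 active means at 10 µM dose, activation of 40% or more, normalized to positive control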
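Dosing – one dose, 10 µM in 0.5% DMSO · System – CHO-CHOP cells, stable luciferase reporter of PERK-eIF2a-CHOP signalling · Input – 500 cells/well · Control set – tunicamycin 10 µg/mL final as positive, DMSO-only wells as negative · Timing – 6 h compound treatment, 37 °C · Measure – % activation vs tunicamycin · Technique – luminescence read with Steady-Glo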
UBC13 inh: UBC13 polyubiquitin chain formation inhibitors, primary screen, biochemical, TR-FRET, uHTS. Ubiquitin-conjugating enzyme E2 N (Homo sapiens), P61088. inhibition, % at 20 µM. 330,000 tested, 0.47% active; in the data active means inhibition above about 45%, passing the limit was not always enough
Target sequence (P61088 whole entry, looked up): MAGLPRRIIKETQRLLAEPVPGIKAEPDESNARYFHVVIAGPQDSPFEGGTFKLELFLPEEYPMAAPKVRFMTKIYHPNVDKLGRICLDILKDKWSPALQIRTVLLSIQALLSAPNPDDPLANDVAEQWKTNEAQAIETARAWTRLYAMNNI
Mdm2 MdmX PPI: inhibitors of human Mdm2-MdmX association, primary screen, cell-based, luminescence, split luciferase, SaOS-2, uHTS. Protein Mdm4 (Homo sapiens) + E3 ubiquitin-protein ligase Mdm2 (Homo sapiens), …. SaOS-2 split-luciferase Mdm2/MdmX complementation. inhibition, % at 8 µM. 330,000 tested, 3% active. AID 485346, 2010;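 active means inhibition of at least 50% at 8 µM in the primary screen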
Mdm2-MdmX conf: Mdm2-MdmX complex disruptors, retested hits, confirmation, luminescence, single concentration. AID 489028, 2010. 10,000 tested, 55% active. inhibition, % at 8 µM. shares compounds with Mdm2 MdmX PPI. Mdm2-MdmX binding, luminescent assay; in the data active means inhibition above about 40%
FLuc counter: full-length luciferase signal inhibition, confirmation, counter-screen for Mdm2/MdmX interaction inhibitor project, cell-based, single concentration, SaOS-2; SaOS-2 full-length luciferase counterscreen, luminescence; 6,200 tested, 77% active; shares compounds with Mdm2 MdmX PPI; inhibition, % at 8 µM;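 active means mean inhibition at 8 µM reaching about 37%, which flags the compound as non-specific, limit read from the data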;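 further: p53-null SaOS-2 cells with luciferase driven by a doxycycline-inducible promoter; compound on cells about two nights before reading with doxycycline added after day one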
Hits are given with their value; - = inactive; . = no result given. An excerpt weighted towards active compounds, which were near 4.1% of everything screened.

SMILES	Apaf-1 inh	XBP1 UPR activ	CHOP UPR activ	UBC13 inh	Mdm2 MdmX PPI	Mdm2-MdmX conf	FLuc counter
COc1ccc(-n2nc3c(N4CCC(C(=O)NCC(C)c5ccccc5)CC4)nnc(C)c3c2C)cc1 (configuration not stated)	-	-	-	-	70.4	-	.
CNC(=O)CN(Cc1ccccc1)S(=O)(=O)c1ccc(Cl)cc1	-	-	-	-	-	.	.
Cc1ccc(C)c(S(=O)(=O)N2CCCOC2CNC(=O)C(=O)NCc2ccc3c(c2)OCO3)c1 (configuration not stated)	-	-	-	-	-	.	.
Cc1ccc(NC(=O)c2cc3c(=O)oc4ccc(C)cc4c3s2)nc1	-	-	-	-	75	-	.
FC(F)(F)c1nnc2c(Sc3ccccc3)nc3ccccc3n12	-	-	-	-	68.0	-	.
CC[C@@]1(C(=O)OC)N[C@H](CN(C)S(=O)(=O)c2ccc(-c3ccccc3)cc2)[C@@H]2C(=O)N(Cc3ccccc3)C(=O)[C@@H]21	-	-	-	-	91	87	46
O=C(COc1ccc(Br)cc1)Nc1ccc(N2CCOCC2)cc1N1CCOCC1	-	-	-	-	82.4	-	.
CCN(CC)c1ccc2nc3ccc(N)cc3[n+](-c3ccccc3)c2c1	-	-	-	-	92	93	-
COC(=O)[C@H]1[C@H]2C[C@@H]3c4[nH]c5cc(OC)ccc5c4CCN3C[C@H]2C[C@@H](OC(=O)/C=C/c2cc(OC)c(OC)c(OC)c2)[C@@H]1OC	-	-	-	-	64	-	70
C=C1CC2C=C(NC(C)=O)CC(C1)C2 (configuration not stated)	-	-	-	-	-	.	.
CCC(C)n1c(=S)[nH]c2c(sc3ccc([N+](=O)[O-])cc32)c1=O (configuration not stated)	-	-	-	-	-	.	.
Cc1ccc(NC(=O)CCCN2C(=O)/C(=C/C=C/c3ccccc3)SC2=S)cc1	-	-	-	-	57	41	47
Oc1c(C(Nc2nc3ccccc3s2)c2ccco2)ccc2cccnc12 (configuration not stated)	-	-	-	-	60.5	85.3	42.0
O=C(N[C@H]1C/C=C\C[C@H](CC(=O)N(CCO)Cc2ccccc2)C(=O)N[C@@H](c2ccccc2)COC1=O)OCC1c2ccccc2-c2ccccc21	-	-	-	-	-	.	.
COCCNc1nnnc2c1sc1nc(N3CCOCC3)c3c(c12)CC(C)(C)OC3	-	-	-	-	-	.	.
Fc1ccc(-n2nnnc2-c2cnc(-c3cccs3)nc2C(F)(F)F)cc1	-	-	-	-	56	44	59
Cc1ccc2c(c1)c1c3n2CCCNC3CCC1 (configuration not stated)	-	-	-	-	-	.	.
CCc1cccc2c(SC(C)C(=O)NCC3CCCO3)nc(-c3ccccc3)nc12 (configuration not stated)	-	-	-	-	-	.	.
Cc1ccc(N2C(=O)c3ccccc3C2=O)cc1	-	-	-	-	-	.	.
N=c1c2c(ncn1CCN1CCOCC1)Oc1ccc3ccccc3c1C2c1ccccc1 (configuration not stated)	-	-	-	-	-	.	.
COc1cccc(/C=N/Nc2ncnc(Cl)c2N)c1O	-	-	-	-	100	83	-
Cc1cc[n+](CC(=O)c2ccc3c(c2)OCCO3)cc1	-	-	-	-	-	.	.
COC/C=C/C1=CC2=CC(=O)C(C)(OC(=O)c3cnc4ccccc4n3)C(=O)C2=CN1C1CCCC1 (configuration not stated)	-	-	-	-	-	.	.
COC(=O)c1sc2nc(SCC(=O)N(C)c3ccccc3)n(N)c(=O)c2c1C	-	-	-	-	56.0	-	.

Source: PubChem
